# Measured values published in ChEMBL document CHEMBL1150253, “Synthesis and anti-platelet evaluation of 2-benzoylaminobenzoate analogs” (Bioorg Med Chem, 2008).
# pIC50: −log10 of the molar value.
# Key:
# [1] = system: Blood; assay: Inhibition of collagen-induced platelet aggregation in human blood after 3 mins by turbidimetric assay; conditions: 0.05 h
# [2] = system: Blood; assay: Inhibition of thrombin-induced platelet aggregation in human blood after 3 mins by turbidimetric assay; conditions: 0.05 h
# [3] = system: Blood; assay: Inhibition of arachidonic acid-induced platelet aggregation in human blood after 3 mins by turbidimetric assay; assay type: functional, tissue-based; conditions: 0.05 h
# In short: (§1)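 Washed human platelets were prepared from ACD-anticoagulated blood of healthy volunteers who had taken no drugs for two weeks. They were resuspended at 3 × 10⁸/ml in Tyrode's solution with Ca²⁺ 2 mM, glucose 11.1 mM and BSA 3.5 mg/ml. Platelets were preincubated with DMSO (0.5%) or compound at 37 °C for 3 min, stirring at 1200 rpm. Inducers were arachidonic acid, collagen, U46619 or thrombin (0.1 U/ml). Aggregation was read by light transmission. IC50 is mean ± SEM, n = 3.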
# [4] = system: Blood; assay: Inhibition of U46619-induced platelet aggregation in human blood after 3 mins by turbidimetric assay; assay type: functional, tissue-based; conditions: 0.05 h
# In short: as §1
# [5] = system: Platelet; assay: Inhibition of arachidonic acid-induced TxB2 formation in human platelet at 1 uM per 3 x 10^8 platelets by immunoassay; assay type: functional
# In short: (§2)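 Washed human platelets were suspended in Tyrode's solution with Ca²⁺, glucose and BSA and preincubated with DMSO or compound at 37 °C for 3 min. Arachidonic acid was then added. After 5 min the reaction was stopped with EDTA (2 mM) plus indomethacin. Samples were centrifuged for 3 min at 13,000 rpm. Supernatant TxB2 was measured by enzyme immunoassay and expressed per 3 × 10⁸ platelets. Values are mean ± SEM, n = 3.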
# [6] = system: Platelet; assay: Inhibition of arachidonic acid-induced TxB2 formation in human platelet at 0.5 uM per 3 x 10^8 platelets by immunoassay; assay type: functional
# In short: as §2
# [7] = system: Platelet; assay: Inhibition of arachidonic acid-induced TxB2 formation in human platelet at 200 uM per 3 x 10^8 platelets by immunoassay; assay type: functional
# In short: as §2
pIC50 [1],pIC50 [2],pIC50 [3],pIC50 [4],Structure (SMILES),Activity [5],Activity [6],Activity [7]
4.33,< 4.00,5.31,< 4.00,CCOC(=O)c1ccc(Cl)cc1NC(=O)c1ccccc1OC,–,–,–
4.84,< 4.00,5.80,–,CCCOC(=O)c1ccc(F)cc1NC(=O)c1ccccc1F,–,–,–
< 4.00,< 4.00,< 4.00,–,CCCOC(=O)c1ccc([N+](=O)[O-])cc1NC(=O)c1ccccc1OC,–,–,–
5.10,< 4.00,5.33,–,CCCOC(=O)c1ccc([N+](=O)[O-])cc1NC(=O)c1ccccc1C,–,–,–
5.02,< 4.00,5.46,< 4.00,CCCOC(=O)c1ccc(Cl)cc1NC(=O)c1ccccc1Br,–,–,–
4.48,< 4.00,4.50,–,CCCOC(=O)c1ccc(F)cc1NC(=O)c1ccccc1OC,–,–,–
4.60,< 4.00,5.70,–,CCCOC(=O)c1ccc(F)cc1NC(=O)c1ccccc1C,–,–,–
4.56,–,5.51,–,CCCOC(=O)c1ccc(C)cc1NC(=O)c1ccccc1Br,–,–,–
4.80,< 4.00,5.31,< 4.00,CCOC(=O)c1ccc(Cl)cc1NC(=O)c1ccccc1C,–,–,–
4.20,< 4.00,4.98,–,CCCOC(=O)c1ccc(C)cc1NC(=O)c1ccccc1OC,–,–,–
–,< 4.00,6.05,< 4.00,CCOC(=O)c1ccc(Cl)cc1NC(=O)c1c(F)cccc1F,–,–,–
–,4.31,6.30,< 4.00,CCCOC(=O)c1ccc(Cl)cc1NC(=O)c1c(F)cccc1F,7.74 ng,45.47 ng,–
5.39,< 4.00,5.47,< 4.00,CCCNC(=O)c1ccc(Cl)cc1NC(=O)c1ccccc1Cl,–,–,–
4.53,< 4.00,4.42,< 4.00,CCCOC(=O)c1ccc(Cl)cc1NC(=O)c1c(Cl)cccc1Cl,–,–,–
4.70,< 4.00,5.42,< 4.00,CCOC(=O)c1ccc(Cl)cc1NC(=O)c1ccccc1F,–,–,–
5.11,–,5.80,–,CCCOC(=O)c1ccc(C)cc1NC(=O)c1ccccc1Cl,–,–,–
5.12,< 4.00,6.00,< 4.00,CCOC(=O)c1ccc(Cl)cc1NC(=O)c1ccccc1Cl,–,–,–
4.30,< 4.00,5.15,< 4.00,CCCCOC(=O)c1ccc(Cl)cc1NC(=O)c1ccccc1Br,–,–,–
5.47,< 4.00,5.82,< 4.00,CCCNC(=O)c1ccc(Cl)cc1NC(=O)c1ccccc1Br,–,–,–
5.08,< 4.00,5.66,< 4.00,CCCOC(=O)c1ccc(Cl)cc1NC(=O)c1ccccc1C,–,–,–
6.40,< 4.00,6.92,< 4.00,COc1ccc2c(c1)c(CC(=O)O)c(C)n2C(=O)c1ccc(Cl)cc1 [INDOMETHACIN],–,3.09 ng,–
–,< 4.00,6.15,< 4.00,COC(=O)c1ccc(Cl)cc1NC(=O)c1c(F)cccc1F,29.48 ng,61.18 ng,–
5.66,< 4.00,5.46,< 4.00,CCCCNC(=O)c1ccc(Cl)cc1NC(=O)c1ccccc1F,–,–,–
6.00,< 4.00,5.46,< 4.00,CCCCNC(=O)c1ccc(Cl)cc1NC(=O)c1c(F)cccc1F,–,–,–
4.94,< 4.00,5.80,< 4.00,CCCOC(=O)c1ccc(Cl)cc1NC(=O)c1ccccc1F,–,–,–
< 4.00,< 4.00,< 4.00,< 4.00,CCCCOC(=O)c1ccc(Cl)cc1NC(=O)c1c(Cl)cccc1Cl,–,–,–
5.64,< 4.00,6.15,< 4.00,CCCOC(=O)c1ccc(Cl)cc1NC(=O)c1ccccc1Cl,32.52 ng,62.56 ng,–

pIC50 [1],pIC50 [2],pIC50 [3],pIC50 [4],Structure (SMILES),Activity [5],Activity [6],Activity [7]
4.66,< 4.00,5.82,< 4.00,CCCCOC(=O)c1ccc(Cl)cc1NC(=O)c1c(F)cccc1F,–,–,–
5.54,< 4.00,5.70,–,CCCOC(=O)c1ccc([N+](=O)[O-])cc1NC(=O)c1ccccc1Cl,–,–,–
4.95,< 4.00,6.05,–,CCCOC(=O)c1ccc(C)cc1NC(=O)c1ccccc1F,–,–,–
4.99,< 4.00,5.08,< 4.00,CCCNC(=O)c1ccc(Cl)cc1NC(=O)c1ccccc1C,–,–,–
4.49,< 4.00,4.17,< 4.00,CCOC(=O)c1ccc(Cl)cc1NC(=O)c1c(Cl)cccc1Cl,–,–,–
< 4.00,< 4.00,4.63,< 4.00,CCCOC(=O)c1ccc(Cl)cc1NC(=O)c1ccccc1OC,–,–,–
5.03,< 4.00,5.80,–,CCCOC(=O)c1ccc(F)cc1NC(=O)c1ccccc1Cl,–,–,–
4.44,< 4.00,< 4.00,< 4.00,CC(C)OC(=O)c1ccc(Cl)cc1NC(=O)c1ccccc1F,–,–,–
4.54,< 4.00,< 4.00,< 4.00,CC(C)OC(=O)c1ccc(Cl)cc1NC(=O)c1c(F)cccc1F,–,–,–
5.96,< 4.00,5.47,< 4.00,CCCCNC(=O)c1ccc(Cl)cc1NC(=O)c1ccccc1Cl,–,–,–
5.31,< 4.00,5.60,–,CCCOC(=O)c1ccc([N+](=O)[O-])cc1NC(=O)c1ccccc1Br,–,–,–
4.49,< 4.00,5.52,< 4.00,CCCCOC(=O)c1ccc(Cl)cc1NC(=O)c1ccccc1F,–,–,–
< 4.00,< 4.00,< 4.00,< 4.00,CCCCOC(=O)c1ccc(Cl)cc1NC(=O)c1ccccc1OC,–,–,–
4.44,–,4.68,–,CCOC(=O)c1ccc(F)cc1NC(=O)c1ccccc1C,–,–,–
6.00,< 4.00,5.54,< 4.00,CCCNC(=O)c1ccc(Cl)cc1NC(=O)c1c(F)cccc1F,–,–,–
5.46,< 4.00,5.33,–,CCCOC(=O)c1ccc([N+](=O)[O-])cc1NC(=O)c1ccccc1F,–,–,–
3.81,< 4.00,3.82,< 4.00,CC(=O)Oc1ccccc1C(=O)O [ASPIRIN],–,–,26.68 ng
5.07,< 4.00,4.09,< 4.00,CC(C)OC(=O)c1ccc(Cl)cc1NC(=O)c1ccccc1Cl,–,–,–
4.95,< 4.00,5.22,< 4.00,CCCNC(=O)c1ccc(Cl)cc1NC(=O)c1ccccc1OC,–,–,–
4.12,< 4.00,5.33,< 4.00,CCCCOC(=O)c1ccc(Cl)cc1NC(=O)c1ccccc1C,–,–,–
4.78,< 4.00,5.48,–,CCCOC(=O)c1ccc(F)cc1NC(=O)c1ccccc1Br,–,–,–
4.71,< 4.00,5.68,< 4.00,CCCCOC(=O)c1ccc(Cl)cc1NC(=O)c1ccccc1Cl,–,–,–
4.96,–,5.39,–,CCOC(=O)c1ccc(F)cc1NC(=O)c1ccccc1Cl,–,–,–
4.70,< 4.00,5.24,–,CCCOC(=O)c1ccc(C)cc1NC(=O)c1ccccc1C,–,–,–
5.47,< 4.00,4.90,< 4.00,COC(=O)c1ccc(Cl)cc1NC(=O)c1c(Cl)cccc1Cl,–,–,–
5.06,< 4.00,5.72,< 4.00,CCCNC(=O)c1ccc(Cl)cc1NC(=O)c1ccccc1F,–,–,–
4.86,< 4.00,5.44,< 4.00,CCOC(=O)c1ccc(Cl)cc1NC(=O)c1ccccc1Br,–,–,–
